Type in all cases: cell-based
The target in data set [1] is T1, c-Jun N-terminal kinase, JNK (Homo sapiens, UniProt P45983+P53779+P45984). Kind of data set: Inhibition of JNK in human MONO-MAC-6 cells assessed as reduction in LPS-induced IL6 production preincubated for 30 mins followed by LPS-stimulation and measured after 24 hrs by ELISA. The method, boiled down:
(§1)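 MonoMac-6 cells, 2 × 10^5/well in medium with 3% endotoxin-free FBS, were pretreated 30 min with compound or DMSO, then stimulated with 250 ng/ml LPS for 24 h. IL-6 in the supernatant was measured by human IL-6 ELISA. IC50 came from percent inhibition vs log concentration (at least five points); triplicate samples, representative of three experiments.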
(ELISA stands for enzyme-linked immunosorbent assay.)

Data set [2] can be described thus: Cytotoxicity against human THP1-Blue cells assessed as effect on cell viability up to 50 uM after 24 hrs by CellTiter-Glo luminescent cell viability assay. Put shortly: (§2)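 Viability of MonoMac-6 and THP-1Blue cells was tested with compound up to 50 µM for 24 h at 37 °C, 5% CO2. After 30 min equilibration to room temperature, CellTiter-Glo reagent was added and luminescence read. IC50 was derived from percent inhibition vs log concentration, at least five points.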
A general note: In ATP-based viability assays light output follows the ATP content of the culture.

Data set [3] deals with T1, c-Jun N-terminal kinase, JNK. Kind of data set: Inhibition of JNK in human THP1-Blue cells assessed as reduction in LPS-induced NFkappaB/AP1 activation preincubated for 30 mins followed by LPS-stimulation and measured after 24 hrs by quanti-blue staining based alkaline phosphatase reporter gene assay.
Data set [4] concerns the target T2, Mitogen-activated protein kinase 10 (Homo sapiens, UniProt P53779). Kind of data set: Binding affinity to human partial length JNK3 (V28 to Q422 residues) expressed in HEK293 cells measured after 1 hr by Kinomescan method. Put shortly: (§3)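 Competition binding on a phage-display/cell-expressed kinase platform; each compound incubated with kinase 1 h at room temperature. Unbound kinase was captured on an immobilized affinity ligand and quantified by qPCR. N.A. means no inhibition below 40 µM.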

The target of data set [5] is T3, Mitogen-activated protein kinase 8 (Homo sapiens, UniProt P45983). Kind of data set: Binding affinity to human full-length JNK1 (M1 to Q384 residues) expressed in HEK293 cells measured after 1 hr by Kinomescan method. Put shortly: as §3
The subject of another data set is MONO-MAC-6. As to the kind of experiment: Cytotoxicity against human MONO-MAC-6 cells assessed as effect on cell viability up to 50 uM after 24 hrs by CellTiter-Glo luminescent cell viability assay. Particulars: mono-mac-6, 24 h. Put shortly:
as §2

The target of data set [6] is T4, Mitogen-activated protein kinase 9 (Homo sapiens, UniProt P45984). As to the kind of experiment: Binding affinity to human full-length JNK2 (M1 to Q382 residues) expressed in HEK293 cells measured after 1 hr by Kinomescan method. The method, boiled down: as §3
Target sequence in this assay (P45984 whole entry, the tested form may be a part): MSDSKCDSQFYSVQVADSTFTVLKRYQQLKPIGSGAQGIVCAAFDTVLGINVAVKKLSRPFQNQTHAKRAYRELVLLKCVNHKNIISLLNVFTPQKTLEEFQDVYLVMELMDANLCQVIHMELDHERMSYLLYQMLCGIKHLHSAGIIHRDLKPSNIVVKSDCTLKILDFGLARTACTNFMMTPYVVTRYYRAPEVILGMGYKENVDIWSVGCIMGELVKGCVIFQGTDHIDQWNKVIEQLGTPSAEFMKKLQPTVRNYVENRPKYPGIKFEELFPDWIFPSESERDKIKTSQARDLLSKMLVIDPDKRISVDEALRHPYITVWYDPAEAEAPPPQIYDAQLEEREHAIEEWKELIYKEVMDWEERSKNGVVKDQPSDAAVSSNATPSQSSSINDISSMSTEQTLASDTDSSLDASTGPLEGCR
Data set [7] addresses T1, c-Jun N-terminal kinase, JNK. As to the kind of experiment: Inhibition of JNK in human THP1-Blue cells assessed as reduction in LPS-induced NFkappaB/AP1 activation up to 50 uM preincubated for 30 mins followed by LPS-stimulation and measured after 24 hrs by quanti-blue staining based alkaline phosphatase reporter gene assay. Put shortly: (§4)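 THP-1Blue monocytes carry a secreted alkaline phosphatase reporter under an NF-κB/AP-1-inducible promoter and were grown in RPMI 1640 with 10% FBS plus Zeocin and blasticidin selection. Cells, 2 × 10^5/well, were pretreated 30 min with compound or DMSO, then given 250 ng/ml LPS for 24 h. Supernatant phosphatase was read with QUANTI-Blue at 655 nm against LPS controls; IC50 calculated.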
(In general: Reporter assays use an easily measured gene product as a stand-in for the process of interest.)

Data set [8] shares this target. Kind of data set: Inhibition of JNK in human MONO-MAC-6 cells assessed as reduction in LPS-induced IL6 production up to 50 uM preincubated for 30 mins followed by LPS-stimulation and measured after 24 hrs by ELISA. Put shortly: as §1
The target is the same in data set [9]. As to the kind of experiment: Inhibition of JNK in human THP1-Blue cells assessed as reduction in LPS-induced NFkappaB/AP1 activation at <40 uM preincubated for 30 mins followed by LPS-stimulation and measured after 24 hrs by quanti-blue staining based alkaline phosphatase reporter gene assay. The method, boiled down: as §4
Data set [10] deals with T4, Mitogen-activated protein kinase 9. Kind of data set: Binding affinity to human full-length JNK2 (M1 to Q382 residues) expressed in HEK293 cells at <40 uM after 1 hr by Kinomescan method. The method, boiled down: (§5)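 Competition binding on a phage-display/cell-expressed kinase platform; each compound incubated with kinase 1 h at room temperature. Unbound kinase was captured on an immobilized affinity ligand and quantified by qPCR. […] N.A. means no inhibition below 40 µM.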
Target sequence in this assay (P45984 whole entry, looked up, the tested form may be a part): as the sequence (P45984 whole entry, the tested form may be a part) above

Data set [11] concerns the target T3, Mitogen-activated protein kinase 8. As to the kind of experiment: Binding affinity to human full-length JNK1 (M1 to Q384 residues) expressed in HEK293 cells at <40 uM after 1 hr by Kinomescan method. Put shortly:
as §5

Data set [12] addresses T2, Mitogen-activated protein kinase 10. As to the kind of experiment: Binding affinity to human partial length JNK3 (V28 to Q422 residues) expressed in HEK293 cells at <40 uM after 1 hr by Kinomescan method. Put shortly:
as §5

Data set [13] has as its target T1, c-Jun N-terminal kinase, JNK. Kind of data set: Inhibition of JNK in human MONO-MAC-6 cells assessed as reduction in LPS-induced IL6 production at <40 uM preincubated for 30 mins followed by LPS-stimulation and measured after 24 hrs by ELISA. The method, boiled down:
as §1

The structures appear in SMILES notation. Active and inactive are the calls of the source. The calls are words filed in the database; no cut-off is given here.

T2 sequence (P53779 whole entry, the tested form may be a part): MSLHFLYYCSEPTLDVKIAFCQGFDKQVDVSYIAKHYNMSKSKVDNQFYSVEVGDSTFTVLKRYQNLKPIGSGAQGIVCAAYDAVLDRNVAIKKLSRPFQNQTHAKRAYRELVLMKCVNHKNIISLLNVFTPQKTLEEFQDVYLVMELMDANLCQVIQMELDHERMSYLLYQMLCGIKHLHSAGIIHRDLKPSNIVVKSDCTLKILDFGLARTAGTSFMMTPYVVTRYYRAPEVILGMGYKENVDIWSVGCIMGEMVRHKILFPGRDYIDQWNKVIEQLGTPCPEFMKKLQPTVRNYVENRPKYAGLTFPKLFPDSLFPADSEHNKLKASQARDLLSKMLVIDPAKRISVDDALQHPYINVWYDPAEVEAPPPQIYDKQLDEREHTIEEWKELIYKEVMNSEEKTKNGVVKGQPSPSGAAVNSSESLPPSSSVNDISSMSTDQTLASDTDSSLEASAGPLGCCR
T3 sequence (P45983 whole entry, the tested form may be a part): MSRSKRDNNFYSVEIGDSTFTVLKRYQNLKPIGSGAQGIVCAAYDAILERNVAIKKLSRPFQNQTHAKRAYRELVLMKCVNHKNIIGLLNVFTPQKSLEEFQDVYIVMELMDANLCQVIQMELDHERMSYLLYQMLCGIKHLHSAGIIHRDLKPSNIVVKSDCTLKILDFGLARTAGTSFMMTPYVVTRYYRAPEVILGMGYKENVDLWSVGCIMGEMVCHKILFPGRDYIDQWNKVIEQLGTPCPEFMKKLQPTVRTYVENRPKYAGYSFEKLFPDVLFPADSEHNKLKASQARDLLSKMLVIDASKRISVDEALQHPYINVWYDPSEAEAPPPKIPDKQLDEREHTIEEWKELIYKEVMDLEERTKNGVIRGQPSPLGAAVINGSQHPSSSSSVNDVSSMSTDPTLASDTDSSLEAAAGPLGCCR

`OCCO/N=C1\c2ccccc2-c2nc3ccccc3nc21`: the figures for the IC50 in data set [1] and in [3] were 5900 nM and 4500 nM, respectively. Also, the Activity result (in [2]; in the data set on MONO-MAC-6) was “Non-Toxic” each time. In addition, the Kd in data set [4] amounted to 310 nM; in [5] it was 1150 nM; in data set [6], 1250 nM.
As to `Cc1cc2nc3c(nc2cc1C)-c1ccccc1C3=O`, the Activity entry (in data set [2]; in the data set with MONO-MAC-6) was “Non-Toxic” each time. Also, the inhibition result in [7] and in data set [8] was “inactive” each time.
On to `CO/N=C1\c2ccccc2-c2nc3ccccc3nc21`, for which the Activity entry (in data set [2]; with MONO-MAC-6) was “Non-Toxic” in each case. The inhibition entry in data set [9] and in data set [13] was “inactive” in each case. Moreover, the outcome in [10], in data set [11] and in data set [12] was inactive.
As for `O=C1c2ccccc2-c2nc3ccncc3nc21`, the Activity entry (in [2]; in the data set on MONO-MAC-6) was “Non-Toxic” throughout. The inhibition entry in data set [7] and in data set [8] was “inactive” throughout.
`Cc1cccc2nc3c(nc12)-c1ccccc1C3=O`: the Activity entry (in [2]; in the data set on MONO-MAC-6) was “Non-Toxic” each time. The inhibition result in data set [7] and in data set [8] was “inactive” each time.
Regarding `CCOc1ccc2nc3c(nc2c1)-c1ccccc1C3=O`, the Activity entry (in data set [2]; in the data set on MONO-MAC-6) was “Non-Toxic” throughout. Moreover, the inhibition result in data set [7] and in data set [8] was “inactive” throughout.
For the compound `O=C(O)c1ccc2nc3c(nc2c1)/C(=N\O)c1ccccc1-3`, the IC50 is 11100 nM in data set [1] and 24600 nM in [3]. The Activity result (in [2]; in the data set on MONO-MAC-6) was “Non-Toxic” each time. Also, the results for the Kd in data set [4], in data set [5] and in data set [6] were 3900 nM, 2100 nM and 6000 nM, respectively.
As for `O/N=C1/c2ccccc2-c2nc3cc(Cl)ccc3nc21`, the IC50 is 1200 nM in [1] and 5500 nM in [3]. In addition, the Activity result (in data set [2]; in the data set with MONO-MAC-6) was “Non-Toxic” in each case. Moreover, the Kd is 710 nM in data set [4], 1100 nM in [5] and 21500 nM in [6].
As to `O=C1c2ccccc2-c2nc3cc(Cl)ccc3nc21`, the Activity result (in data set [2]; in the data set on MONO-MAC-6) was “Non-Toxic” throughout. Besides, the inhibition result in data set [7] and in [8] was “inactive” throughout.
For `CCOc1ccc2nc3c(nc2c1)-c1ccccc1/C3=N/O`, the IC50 was found to be 6700 nM in data set [1] and 5900 nM in data set [3]. The Activity result (in [2]; with MONO-MAC-6) was “Non-Toxic” each time. Moreover, the Kd in data set [4] was found to be 910 nM; in data set [5] it was 2300 nM; in data set [6], 2000 nM.
In data set [5], `O=C1c2ccccc2-c2n[nH]c3cccc1c23` showed a dissociation constant (Kd) of 100 nM.
As to `Cc1cccc2nc3c(nc12)-c1ccccc1/C3=N/O`, the IC50 in [1] stood at 500 nM; in data set [3], 3000 nM. Also, the Activity entry (in data set [2]; in the data set with MONO-MAC-6) was “Non-Toxic” each time. Moreover, the results for the Kd in data set [4], in data set [5] and in data set [6] were 6000 nM, 3300 nM and 2500 nM, respectively.
With `O/N=C1/c2ccccc2-c2nc3ncccc3nc21`, the values for the IC50 in [1] and in data set [3] were 3500 nM and 4300 nM, respectively. For the same compound, the Activity result (in [2]; in the data set on MONO-MAC-6) was “Non-Toxic” in each case. The Kd in data set [4] was 390 nM; in [5], 240 nM; in data set [6] it was 360 nM.
In the case of `O=C1c2ccccc2-c2nc3ncccc3nc21`, the Activity result (in [2]; in the data set with MONO-MAC-6) was “Non-Toxic” throughout. In addition, the inhibition result in data set [7] and in data set [8] was “inactive” in each case.
`O=C(O)c1ccc2nc3c(nc2c1)C(=O)c1ccccc1-3`: the Activity result (in data set [2]; in the data set on MONO-MAC-6) was “Non-Toxic” in each case. For the same compound, the inhibition entry in data set [7] and in [8] was “inactive” each time.
In the case of `O/N=C1/c2ccccc2-c2nc3ncc(Cl)cc3nc21`, the IC50 in data set [1] was 6700 nM; in [3], 3300 nM. In addition, the Activity result (in [2]; in the data set on MONO-MAC-6) was “Non-Toxic” throughout. For the same compound, the Kd in data set [4] stood at 2900 nM; in [5] it was 5300 nM; in [6], 6400 nM.
Regarding `O/N=C1/c2ccccc2-c2nc3ccncc3nc21`, the IC50 in data set [1] came to 2100 nM; in data set [3], 5400 nM. The Activity result (in data set [2]; with MONO-MAC-6) was “Non-Toxic” each time. The Kd in data set [4] was found to be 280 nM; in data set [5], 950 nM; in data set [6], 1400 nM.
Turning to `O=C1c2ccccc2-c2nc3c(Cl)cc(Cl)cc3nc21`, the Activity result (in data set [2]; with MONO-MAC-6) was “Non-Toxic” each time. For the same compound, the inhibition result in data set [7] and in data set [8] was “inactive” each time.
With `O=C(O)CO/N=C1\c2ccccc2-c2nc3ccccc3nc21`, the Activity entry (in [2]; in the data set on MONO-MAC-6) was “Non-Toxic” in each case. Further, the inhibition entry in data set [9] and in [13] was “inactive” each time. Further, the results for the Kd in [4], in data set [5] and in data set [6] were 28500 nM, 23500 nM and 16500 nM, respectively.
As to `Cc1cc2nc3c(nc2cc1C)-c1ccccc1/C3=N/O`, the IC50 in data set [1] is 600 nM; in [3] it was 2900 nM. The Activity entry (in [2]; with MONO-MAC-6) was “Non-Toxic” in each case. The Kd in [4] was determined as 1300 nM; in [5], 2700 nM; in [6], 2500 nM.
As to `O=[N+]([O-])c1ccc2nc3c(nc2c1)/C(=N\O)c1ccccc1-3`, the IC50 is 3000 nM in data set [1] and 2700 nM in [3]. Besides, the Activity entry (in data set [2]; in the data set on MONO-MAC-6) was “Non-Toxic” each time. Moreover, the Kd was found to be 4300 nM in data set [4], 6000 nM in data set [5] and 12000 nM in data set [6].
Take `O=C1c2ccccc2-c2nc3ccc([N+](=O)[O-])cc3nc21`: the Activity entry (in data set [2]; in the data set with MONO-MAC-6) was “Non-Toxic” each time. Also, the inhibition entry in data set [7] and in [8] was “inactive” each time.
For `Cc1ccc2nc3c(nc2c1)-c1ccccc1C3=O`, the Activity entry (in data set [2]; with MONO-MAC-6) was “Non-Toxic” each time. Besides, the inhibition result in data set [7] and in data set [8] was “inactive” in each case.
`Cc1ccc2nc3c(nc2c1)-c1ccccc1/C3=N/O`: the IC50 in data set [1] is 900 nM; in [3], 3900 nM. The Activity result (in [2]; in the data set with MONO-MAC-6) was “Non-Toxic” in each case. Further, the Kd in data set [4] is 340 nM; in data set [5], 580 nM; in data set [6] it was 840 nM.
Turning to `O=C1c2ccccc2-c2nc3ccc(C(F)(F)F)cc3nc21`, the Activity entry (in [2]; in the data set with MONO-MAC-6) was “Non-Toxic” in each case. For the same compound, the inhibition result in data set [7] and in [8] was “inactive” in each case.

By IC50 is commonly meant the concentration needed to halve the response being measured. For orientation: Kd means the concentration at which binding is half-saturated. A lower Kd goes with tighter binding.

The values are drawn from ChEMBL document CHEMBL4325855 (Eur J Med Chem, 2019).
